Measured values: ChEMBL document CHEMBL1132289, “Novel potent and selective central 5-HT3 receptor ligands provided with different intrinsic efficacy. 2. Molecular basis of the intrinsic efficacy of arylpiperazine derivatives at the central 5-HT3 receptors” (J Med Chem, 1999)

Key:
[1] = molecular target: T1, Serotonin 3 (5-HT3) receptor (Rattus norvegicus, UniProt P35563+Q9JJ16); assay: Inhibition of [3H]granisetron binding to 5-hydroxytryptamine 3 receptor (5-HT 3 receptor) of rat cortex and hippocampus tissue; format: tissue-based
T1 sequence (P35563 whole entry): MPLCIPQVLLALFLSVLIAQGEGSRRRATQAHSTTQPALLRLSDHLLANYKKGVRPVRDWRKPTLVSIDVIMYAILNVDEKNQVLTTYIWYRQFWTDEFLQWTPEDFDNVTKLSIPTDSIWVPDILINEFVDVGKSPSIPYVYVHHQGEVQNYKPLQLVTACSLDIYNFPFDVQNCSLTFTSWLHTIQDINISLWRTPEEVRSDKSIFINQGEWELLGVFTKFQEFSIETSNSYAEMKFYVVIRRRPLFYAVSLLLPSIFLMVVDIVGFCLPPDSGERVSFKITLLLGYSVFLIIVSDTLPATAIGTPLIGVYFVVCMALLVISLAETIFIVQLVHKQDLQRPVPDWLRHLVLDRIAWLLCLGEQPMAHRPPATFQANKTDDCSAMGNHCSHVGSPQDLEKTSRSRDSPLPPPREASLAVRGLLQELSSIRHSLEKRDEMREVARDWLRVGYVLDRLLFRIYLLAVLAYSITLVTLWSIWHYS
T1 sequence (Q9JJ16 whole entry): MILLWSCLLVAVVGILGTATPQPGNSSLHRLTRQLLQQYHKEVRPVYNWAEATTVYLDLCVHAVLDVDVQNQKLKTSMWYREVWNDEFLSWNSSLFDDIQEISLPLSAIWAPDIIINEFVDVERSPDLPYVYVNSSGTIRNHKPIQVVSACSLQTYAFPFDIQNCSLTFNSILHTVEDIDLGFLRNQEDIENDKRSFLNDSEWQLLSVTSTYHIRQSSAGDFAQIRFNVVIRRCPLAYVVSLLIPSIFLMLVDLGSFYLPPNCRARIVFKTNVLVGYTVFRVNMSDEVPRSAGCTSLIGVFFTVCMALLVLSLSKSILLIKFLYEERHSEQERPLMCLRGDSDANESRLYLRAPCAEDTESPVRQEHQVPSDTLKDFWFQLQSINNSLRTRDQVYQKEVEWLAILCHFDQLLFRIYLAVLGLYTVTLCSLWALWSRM

[2] = molecular target: T2, Serotonin 3 (5-HT3) receptor (Rattus norvegicus) (UniProt P35563+Q9JJ16); assay: Intrinsic efficacy against 5-hydroxytryptamine 3 receptor; PA means partial agonist; format: functional; details: filed as partial agonist
Outline: (§1)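 NG 108-15 cells grown 2 days, washed, then exposed 10 min at 37 °C to buffer containing 10 mM guanidinium, [14C]guanidinium, 10 μM substance P, and/or 1 μM 5-HT, with eight drug concentrations. Cells lysed in NaOH, then scintillation counting. EC50 for agonists, IC50 for antagonists. Triplicate per concentration.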

NG108-15 [3] = assay: (§2) Quantitative effect on the [14C]guanidinium accumulation in NG 108-15 cells (mouse neuroblastoma and rat glioma hybrid cells); format: functional, cell-based; details: Murinae; outline: as §1
[4] = molecular target: T2, Serotonin 3 (5-HT3) receptor (Rattus norvegicus); assay: Intrinsic efficacy for rat 5-hydroxytryptamine 3 receptor; format: protein-complex assay; details: filed as antagonist
NG108-15 [5] = assay: as §2; format: functional, cell-based; details: Murinae; remark: listed apart in the source
[6] = molecular target: T1, Serotonin 3 (5-HT3) receptor; assay: Inhibition of [3H]granisetron binding to 5-hydroxytryptamine 3 receptor of rat cortical membrane
[7] = molecular target: T3, 5-hydroxytryptamine receptor 1A (Rattus norvegicus, UniProt P19327); assay: Binding affinity against 5-hydroxytryptamine 1A receptor of rat hippocampus tissue.; format: tissue-based
T3 sequence (P19327 whole entry): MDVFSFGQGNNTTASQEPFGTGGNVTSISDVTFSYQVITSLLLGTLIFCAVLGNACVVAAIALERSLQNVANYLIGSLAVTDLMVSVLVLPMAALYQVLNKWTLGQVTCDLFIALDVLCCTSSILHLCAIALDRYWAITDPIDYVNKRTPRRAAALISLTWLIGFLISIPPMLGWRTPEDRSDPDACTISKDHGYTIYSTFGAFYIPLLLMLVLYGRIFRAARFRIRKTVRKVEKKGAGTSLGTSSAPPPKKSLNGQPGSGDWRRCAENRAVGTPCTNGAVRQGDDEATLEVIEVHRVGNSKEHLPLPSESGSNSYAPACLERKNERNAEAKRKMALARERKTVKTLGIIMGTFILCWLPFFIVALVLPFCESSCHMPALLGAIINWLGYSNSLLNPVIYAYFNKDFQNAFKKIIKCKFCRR
Outline: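 Rat tissue homogenized in ice-cold 50 mM Tris HCl, resuspended in 50 mM Tris HCl pH 7.4. [3H]8-OH-DPAT 0.5 nM final, 4 mg tissue/sample, 0.5 mL incubation. Stopped by vacuum filtration through GF/B filters, scintillation counting. Mean ± SEM of three determinations.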

[8] = molecular target: T4, 5-hydroxytryptamine receptor 2C (Rattus norvegicus, UniProt P08909); assay: Binding affinity against 5-hydroxytryptamine 2C receptor of rat cortex.
T4 sequence (P08909 whole entry): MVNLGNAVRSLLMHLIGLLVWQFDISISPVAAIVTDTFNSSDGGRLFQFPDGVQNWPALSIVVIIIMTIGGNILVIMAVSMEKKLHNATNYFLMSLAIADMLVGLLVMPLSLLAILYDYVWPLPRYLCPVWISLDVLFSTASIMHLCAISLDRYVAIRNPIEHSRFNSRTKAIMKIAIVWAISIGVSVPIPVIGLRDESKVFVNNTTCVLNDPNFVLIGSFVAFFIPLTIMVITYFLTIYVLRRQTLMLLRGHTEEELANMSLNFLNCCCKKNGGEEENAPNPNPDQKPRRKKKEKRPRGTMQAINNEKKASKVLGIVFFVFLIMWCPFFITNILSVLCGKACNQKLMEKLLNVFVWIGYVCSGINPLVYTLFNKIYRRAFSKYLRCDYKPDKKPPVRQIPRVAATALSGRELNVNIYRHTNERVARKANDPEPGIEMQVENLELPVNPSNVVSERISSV

[9] = molecular target: T5, 5-hydroxytryptamine receptor 1B (Rattus norvegicus, UniProt P28564); assay: Binding affinity against 5-hydroxytryptamine 1B receptor of rat striatum.; format: tissue-based
T5 sequence (P28564 whole entry): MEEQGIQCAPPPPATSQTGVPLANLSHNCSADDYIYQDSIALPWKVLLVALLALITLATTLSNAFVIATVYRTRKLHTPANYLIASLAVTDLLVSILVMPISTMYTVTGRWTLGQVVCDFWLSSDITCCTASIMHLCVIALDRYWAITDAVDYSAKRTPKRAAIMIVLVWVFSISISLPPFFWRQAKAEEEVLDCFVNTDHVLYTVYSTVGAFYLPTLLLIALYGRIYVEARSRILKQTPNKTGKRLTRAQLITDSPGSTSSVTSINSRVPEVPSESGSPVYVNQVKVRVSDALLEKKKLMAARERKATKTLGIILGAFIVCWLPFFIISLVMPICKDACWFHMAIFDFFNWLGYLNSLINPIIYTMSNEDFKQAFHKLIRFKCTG

[10] = molecular target: T6, 5-hydroxytryptamine receptor 2A (Rattus norvegicus, UniProt P14842); assay: Binding affinity against 5-hydroxytryptamine 2A receptor of rat pre-frontal cortex.
T6 sequence (P14842 whole entry): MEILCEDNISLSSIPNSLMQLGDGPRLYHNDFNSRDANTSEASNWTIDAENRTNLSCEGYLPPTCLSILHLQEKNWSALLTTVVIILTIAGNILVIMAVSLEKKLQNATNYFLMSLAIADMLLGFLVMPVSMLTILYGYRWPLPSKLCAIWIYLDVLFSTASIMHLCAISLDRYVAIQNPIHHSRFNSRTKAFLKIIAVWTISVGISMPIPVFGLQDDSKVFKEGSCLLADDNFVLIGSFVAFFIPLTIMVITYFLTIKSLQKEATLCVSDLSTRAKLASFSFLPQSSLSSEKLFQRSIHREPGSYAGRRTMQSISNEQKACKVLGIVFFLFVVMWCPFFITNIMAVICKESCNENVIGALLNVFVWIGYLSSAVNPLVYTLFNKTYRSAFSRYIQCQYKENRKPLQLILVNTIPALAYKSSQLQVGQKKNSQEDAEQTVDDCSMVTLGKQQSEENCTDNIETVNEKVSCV
Outline: (§3)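 Membranes incubated with [3H]ketanserin 0.5 nM final, 8 mg tissue/sample, 0.5 mL, 50 mM Tris HCl pH 7.7. Filtration through GF/B filters, then scintillation counting. […] Mean ± SEM of three determinations.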

[11] = molecular target: Sodium-dependent serotonin transporter (Rattus norvegicus, UniProt P31652); assay: Binding affinity towards Serotonin transporter was determined in rat forebrain membrane; format: cell membranes
Sodium-dependent serotonin transporter, sequence (P31652 whole entry): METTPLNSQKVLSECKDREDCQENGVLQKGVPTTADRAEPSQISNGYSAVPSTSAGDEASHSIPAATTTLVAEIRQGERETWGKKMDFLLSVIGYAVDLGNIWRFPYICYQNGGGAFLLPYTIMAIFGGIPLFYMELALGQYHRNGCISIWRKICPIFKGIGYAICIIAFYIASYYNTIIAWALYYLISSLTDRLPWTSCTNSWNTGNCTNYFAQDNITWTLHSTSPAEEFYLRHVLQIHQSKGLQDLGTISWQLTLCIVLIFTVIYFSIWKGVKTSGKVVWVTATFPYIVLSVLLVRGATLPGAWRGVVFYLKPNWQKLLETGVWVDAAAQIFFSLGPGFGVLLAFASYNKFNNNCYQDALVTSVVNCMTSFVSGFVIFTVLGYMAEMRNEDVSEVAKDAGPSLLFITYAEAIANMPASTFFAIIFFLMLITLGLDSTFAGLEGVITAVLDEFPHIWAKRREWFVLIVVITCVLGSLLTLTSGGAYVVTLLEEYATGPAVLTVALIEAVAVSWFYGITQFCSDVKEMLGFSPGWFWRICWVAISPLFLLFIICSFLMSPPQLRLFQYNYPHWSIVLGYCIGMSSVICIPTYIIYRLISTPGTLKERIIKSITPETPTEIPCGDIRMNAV
Outline: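 Membranes stored at -80 °C. [3H]paroxetine 0.1 nM final, 2 mg tissue/sample, 2.0 mL, in 50 mM Tris HCl pH 7.4 with 120 mM NaCl and 5 mM KCl. Filters presoaked in 0.5% poly(ethylenimine). Mean ± SEM of three determinations.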

[12] = molecular target: T2, Serotonin 3 (5-HT3) receptor (Rattus norvegicus); assay: Intrinsic efficacy against 5-hydroxytryptamine 3 receptor; A means pure agonist; format: functional; details: filed as agonist
Outline: (§4)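 Mouse neuroblastoma × rat glioma NG 108-15 cells grown 2 days in DMEM; washed, then incubated 10 min at 37 °C in guanidinium buffer B (135 mM NaCl, 10 mM guanidinium, pH 7.4) with […] [14C]guanidinium, 10 μM substance P, 1 μM 5-HT where indicated, eight drug concentrations; ice-cold choline wash, NaOH lysis, scintillation counting. Triplicates; EC50 (agonists/partial agonists) or IC50 (antagonists).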

NG108-15 [13] = assay: Quantitative effect on the [14C]guanidinium accumulation in NG 108-15 cells.; format: functional, cell-based; details: Murinae; outline: as §4
[14] = molecular target: T6, 5-hydroxytryptamine receptor 2A; assay: Binding affinity against 5-hydroxytryptamine 2A receptor of rat pre-frontal cortex; format: tissue-based; outline: as §3
[15] = molecular target: T4, 5-hydroxytryptamine receptor 2C; assay: Binding affinity against 5-hydroxytryptamine 2C receptor of rat cortex; format: tissue-based
[16] = molecular target: T5, 5-hydroxytryptamine receptor 1B; assay: Binding affinity against 5-hydroxytryptamine 1B receptor of rat striatum; format: tissue-based
Outline: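 [3H]5-HT 2.3 nM final, 14 mg tissue/sample, 1.0 mL, in 50 mM Tris HCl pH 7.7 with 10 μM pargyline, 4 mM CaCl2 and 0.1% ascorbic acid. Filtration through GF/B filters, scintillation counting. […] Mean ± SEM of three determinations.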

Structure (SMILES): CCOC(=O)c1c(N2CCN(C)CC2)nc2cccc3c2c1-c1ccccc1-3
- Ki [1]: 0.0039 µM

Structure (SMILES): CN1CCN(c2nc3ccccc3c3c2CCCC3)CC1
- Intrinsic efficacy [2]: Partial agonist
- EC50 (NG108-15 [3]): 0.00025 µM

Structure (SMILES): CN1CCN(c2nc3ccccc3c3c2C(=O)c2ccccc2-3)CC1
- Ki [1]: 0.02 µM
- Intrinsic efficacy [4]: Antagonist
- IC50 (NG108-15 [5]): 0.139 µM

Structure (SMILES): CN1CCN(c2ccnc3c2ccc2ccccc23)CC1
- Ki [1]: 0.49 µM

Structure (SMILES): CN1CCN(c2nc3ccccc3c3c2CSc2ccccc2-3)CC1
- Ki [6]: 0.019 µM

Structure (SMILES): CN1CCN(c2nc3ccccc3c3c2CC2CCC3C2)CC1 (stereo not drawn)
- Intrinsic efficacy [4]: Antagonist
- IC50 (NG108-15 [5]): 0.008 µM

Structure (SMILES): c1ccc2c(c1)ccc1c(N3CCOCC3)nccc12
- Ki [1]: 4.9 µM

Structure (SMILES): CN1CCN(c2nc3ccccc3c3c2CCC2CCCCC32)CC1 (stereo not drawn)
- Ki [6]: 0.029 µM
- Intrinsic efficacy [4]: Antagonist
- IC50 (NG108-15 [5]): 0.25 µM

Structure (SMILES): CN1CCN(c2nc3ccccc3c3c2CCc2sccc2-3)CC1
- Ki [6]: 0.0057 µM
- Ki [7]: 12 µM
- Ki [8]: 420 µM
- Intrinsic efficacy [4]: Antagonist
- Ki [9]: 1.5 µM
- Ki [10]: 3.1 µM
- Ki [11]: 4.6 µM
- IC50 (NG108-15 [5]): 0.062 µM

Structure (SMILES): CN1CCN(c2nc3c(c4c2CSc2ccccc2-4)CCCC3)CC1
- Ki [1]: 2.7 µM

Structure (SMILES): CN1C2CCCC1CC(NC(=O)c1nn(C)c3ccccc13)C2 (stereo not drawn)
- Intrinsic efficacy [4]: Antagonist

Structure (SMILES): c1ccc2c(c1)CCc1c(N3CCOCC3)nc3ccccc3c1-2
- Ki [6]: > 5.3 µM

Structure (SMILES): c1ccc2nc(N3CCNCC3)ccc2c1
- Intrinsic efficacy [12]: Agonist

Structure (SMILES): CCCCOC(=O)c1c(N2CCN(C)CC2)nc2cccc3c2c1-c1ccccc1-3
- Ki [1]: 0.078 µM

Structure (SMILES): CN1CCN(c2nc3c(c4c2CCc2ccccc2-4)CCCC3)CC1
- Ki [1]: 2.3 µM

Structure (SMILES): CN1CCN(c2nc3ccccc3c3c2CCc2ccccc2-3)CC1
- Ki [1]: 0.0042 µM
- Intrinsic efficacy [4]: Antagonist
- IC50 (NG108-15 [5]): 0.0046 µM

Structure (SMILES): NCCc1c[nH]c2ccc(O)cc12 [SEROTONIN]
- Intrinsic efficacy [12]: Agonist
- EC50 (NG108-15 [13]): 0.298 µM

Structure (SMILES): CN1CCN(c2cc3c4c(cccc4n2)-c2ccccc2-3)CC1
- Ki [7]: 24 µM
- Ki [1]: 0.0018 µM
- Ki [14]: 13 µM
- Ki [15]: > 10 µM
- Ki [16]: 0.64 µM
- Intrinsic efficacy [2]: Partial agonist
- Ki [11]: 1.6 µM
- EC50 (NG108-15 [3]): 0.012 µM

Structure (SMILES): CN1CCN(c2nc3ccccc3c(-c3ccccc3)c2COC(=O)c2ccccc2)CC1
- Ki [7]: 4.1 µM
- Ki [1]: 0.0088 µM
- Ki [14]: > 10 µM
- Ki [15]: 0.031 µM
- Ki [16]: 7.6 µM
- Intrinsic efficacy [4]: Antagonist
- Ki [11]: 1.1 µM
- IC50 (NG108-15 [5]): 0.009 µM

Structure (SMILES): CCCN(CCC)C(=O)c1c(N2CCN(C)CC2)nc2cccc3c2c1-c1ccccc1-3
- Ki [1]: 0.003 µM
- Intrinsic efficacy [2]: Partial agonist

Structure (SMILES): CN1CCN(c2cc(C34C[C@H]5C[C@@H](C3)C[C@@H](C4)C5)c3ccccc3n2)CC1
- Ki [1]: 0.08 µM
- Intrinsic efficacy [4]: Antagonist
- IC50 (NG108-15 [5]): 0.08 µM

Structure (SMILES): CN1CCN(c2nccc3c2ccc2ccccc23)CC1
- Intrinsic efficacy [12]: Agonist
- Ki [1]: 0.029 µM
- EC50 (NG108-15 [3]): 0.03 µM

Structure (SMILES): CN1CCN(c2nccc3c2CCc2ccccc2-3)CC1
- Intrinsic efficacy [12]: Agonist
- Ki [1]: 0.016 µM
- EC50 (NG108-15 [3]): 0.007 µM

Structure (SMILES): CN1CCN(c2nc3ccccc3c3ccccc23)CC1
- Intrinsic efficacy [12]: Agonist
- EC50 (NG108-15 [3]): 0.01 µM

Structure (SMILES): CN1CCN(c2nc3ccccc3c3c2ccc2ccccc23)CC1
- Ki [6]: 0.046 µM
